One may read the IC50 as the midpoint of a concentration-inhibition curve. The CC50 is the concentration at which the toxic effect on the cells reaches its halfway point.

This is an account of results in ChEMBL document CHEMBL4184121, “Semisynthesis, cytotoxicity, antimalarial evaluation and structure-activity relationship of two series of triterpene derivatives” (Bioorg Med Chem Lett, 2018).

The structures appear in SMILES notation. Activity calls are given as the source filed them. The rule behind the calls is not given here.

In data set [1] the test system is Plasmodium falciparum. Put plainly: Antiplasmodial activity against chloroquine-resistant Plasmodium falciparum W2 infected in human erythrocytes. It counts as functional, organism-based. Summed up:
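P. falciparum W2 grown in fresh human O+ erythrocytes at 2% hematocrit in complete medium, 37 °C. Compounds tested over a 100–3.12 µM dilution series. IC50 estimated from the dose-response curve relative to drug-free control wells (100% parasite viability). Artemisinin run in parallel as control. Triplicates, at least three independent cultures (n = 3).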

The nature of data set [2]: Cytotoxicity against African green monkey Vero cells after 72 hrs by MTT assay. Format: cell-based. The settings on record: chlorocebus sabaeus. Summed up: (§1)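 VERO (ATCC CCL-81) and HepG2 (ATCC HB-8065) cells were exposed for 24, 48 or 72 h to an […] dilution series from 400 to 1.56 μM. CC50 was taken from the concentration–response curve. Triplicates, with at least three independent cultures (n = 3).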

The nature of data set [3]: Cytotoxicity against human HepG2 cells after 72 hrs by MTT assay. It counts as cell-based. In a few lines: as §1
For orientation: Tetrazolium assays rely on reduction of a dye to a coloured formazan, in cell work by metabolically active cells.

The nature of data set [4]: Selectivity index, ratio of CC50 for human HepG2 cells to IC50 for chloroquine-resistant Plasmodium falciparum W2. Format: toxicity. The settings on record: read-out: Ratio CC50/IC50. In a few lines:
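SI = HepG2 CC50 / W2 IC50. CC50 came from HepG2 growth inhibition over a 400–1.56 µM dilution series, read at 24, 48 and 72 h. IC50 came from the W2 erythrocyte assay (100–3.12 µM range). Triplicates, at least three independent cultures.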

The test system of data set [5] is Plasmodium falciparum. Description: Antiplasmodial activity against chloroquine-sensitive Plasmodium falciparum 3D7. Format: functional, organism-based.
Data set [6] can be described thus: Resistance index, ratio of IC50 for chloroquine-resistant Plasmodium falciparum W2 infected in human erythrocytes to IC50 for chloroquine-sensitive Plasmodium falciparum 3D7. Format: functional.
Data set [7] concerns Plasmodium falciparum. Put plainly: Antiplasmodial activity against synchronous culture of chloroquine-resistant Plasmodium falciparum W2 ring stage parasite infected in human erythrocytes assessed as accumulation of ring forms at 100 uM after 24 to 72 hrs by Wright's eosin methylene blue staining based microscopic analysis. It counts as functional, organism-based. Summed up: (§2)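 Stage-specificity test on W2 parasites in human erythrocytes, started at 2% parasitaemia. Parasites cultured at 2% hematocrit in complete medium at 37 °C.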

Data set [8] relates to Plasmodium falciparum. Put plainly: Antiplasmodial activity against synchronous culture of chloroquine-resistant Plasmodium falciparum W2 ring stage parasite infected in human erythrocytes assessed as reduction in parasitaemia at 100 uM after 24 to 72 hrs by Wright's eosin methylene blue staining based microscopic analysis. It counts as functional, organism-based. Summed up: as §2

Data set [9] relates to Plasmodium falciparum. Put plainly: Antiplasmodial activity against synchronous culture of chloroquine-resistant Plasmodium falciparum W2 ring stage parasite infected in human erythrocytes assessed as parasite cell death at 100 uM up to 72 hrs by Wright's eosin methylene blue staining based microscopic analysis. Format: functional, organism-based. Summed up: as §2
Data set [10] relates to Plasmodium falciparum. Put plainly: Antiplasmodial activity against synchronous culture of chloroquine-resistant Plasmodium falciparum W2 ring stage parasite infected in human erythrocytes assessed as delayed appearance of trophozoites at 100 uM after 24 to 72 hrs by Wright's eosin methylene blue staining based microscopic analysis. It counts as functional, organism-based. Summed up: as §2

Data set [11] concerns the target T1, Subtilisin Carlsberg (Bacillus licheniformis, UniProt P00780).
T1 sequence (P00780 whole entry): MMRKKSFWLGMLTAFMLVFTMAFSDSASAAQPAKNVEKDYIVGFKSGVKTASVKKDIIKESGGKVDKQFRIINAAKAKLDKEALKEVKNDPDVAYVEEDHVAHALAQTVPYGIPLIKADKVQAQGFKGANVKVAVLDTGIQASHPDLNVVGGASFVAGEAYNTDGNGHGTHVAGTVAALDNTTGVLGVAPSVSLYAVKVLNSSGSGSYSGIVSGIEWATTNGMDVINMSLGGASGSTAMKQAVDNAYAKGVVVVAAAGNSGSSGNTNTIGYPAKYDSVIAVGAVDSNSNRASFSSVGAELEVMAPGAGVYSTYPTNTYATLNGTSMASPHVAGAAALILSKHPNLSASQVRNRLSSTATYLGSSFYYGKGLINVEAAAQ
Put plainly: Inhibition of Bacillus licheniformis subtilisin A by green-fluorescent BODIPY FL dye based fluorescence assay. In a few lines: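 Purified B. licheniformis subtilisin A tested with a commercial fluorescent peptidase/protease kit, following the kit protocol. Test compound ranged from 5 to 0.01 mM. Fluorescence plotted against log inhibitor concentration.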

Data set [12] concerns Plasmodium falciparum. Description: Antiplasmodial activity against Plasmodium falciparum assessed as combination index in presence of artemisinin. Format: functional. Summed up:
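Chloroquine-resistant P. falciparum W2 was grown in fresh human O+ erythrocytes at 2% hematocrit in complete medium at 37 °C. Artemisinin was co-tested with the triterpene using the one-point Chou–Talalay method, at a minimum of one combination ratio. CI is the sum of the two FICs: ≤1 synergy, 1–2 additivity, >2 antagonism. Triplicates, n = 3 independent cultures.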

The subject of data set [13] is Plasmodium falciparum. Description: Antiplasmodial activity against Plasmodium falciparum assessed as potentiation of artemisinin-induced antimalarial activity by measuring dose reduction index relative to artemisinin alone. Format: functional.

As to `C=C(C)[C@@H]1CC[C@]2(C(=O)O)CC[C@]3(C)[C@H](CC[C@@H]4[C@@]5(C)CC[C@H](OC(=O)CCC)C(C)(C)[C@@H]5CC[C@]43C)[C@@H]12`, the IC50 worked out at 3.4 µM in data set [1], 5 µM in data set [5] and 93 µM in data set [11]. Moreover, the half-maximal cytotoxic concentration (CC50) at 72 h in data set [2] and in data set [3] was over 400 µM throughout. The selectivity ratio in data set [4] was over 117. In data set [6], the “Ratio IC50” value turned out to be 0.68. For the same compound, the outcome in data set [7], in data set [8], in data set [9] and in [10] was Active. For the same compound, in data set [12], the CI came out at 1.34. Also, in data set [13], the Activity_index is recorded as 4.
